Laboratory results reported in ChEMBL document CHEMBL4477197, “Antitumor Activity of Spicatoside A by Modulation of Autophagy and Apoptosis in Human Colorectal Cancer Cells” (J Nat Prod, 2016).

Key:
HCT-116 = experiment: Antiproliferative activity against human HCT116 cells after 24 to 72 hrs by SRB assay; format: functional, cell-based
In short: (§1)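 Cells from ATCC were grown at 37 °C in 5% CO2, in RPMI 1640 (A549, HCT116, SNU-638) or DMEM (MDA-MB-231, SK-HEP-1, MRC5) with 10% FBS. They were seeded at 6 × 10^3 cells/well for 24 h, then exposed for 72 h. Cells were TCA-fixed, stained with 0.4% SRB, and read at 515 nm against day-zero plates. IC50 came from nonlinear regression, as means ± SD.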

A549 = experiment: Antiproliferative activity against human A549 cells after 24 to 72 hrs by SRB assay; format: functional, cell-based; in short: as §1
SK-HEP1 = experiment: Antiproliferative activity against human SKHEP1 cells after 24 to 72 hrs by SRB assay; format: functional, cell-based; in short: as §1
MDA-MB-231 = experiment: Antiproliferative activity against human MDA-MB-231 cells after 24 to 72 hrs by SRB assay; format: functional, cell-based; in short: as §1
SNU-638 = experiment: Antiproliferative activity against human SNU638 cells after 24 to 72 hrs by SRB assay; format: functional, cell-based; in short: as §1
MRC5 = experiment: Antiproliferative activity against human MRC5 cells after 24 to 72 hrs by SRB assay; format: cell-based; in short: as §1

In the case of Cc1c2ccncc2c(C)c2c1[nH]c1ccccc12 [ELLIPTECINE], the IC50 (HCT-116) is reported as 1000 nM, the IC50 (A549) is reported as 400 nM and the IC50 (SK-HEP1) is reported as 400 nM. The IC50 (MDA-MB-231) was 100 nM, the IC50 (SNU-638) was 2700 nM and the IC50 (MRC5) was 1300 nM.
